# From ChEMBL document CHEMBL2177000, “Pharmacokinetic optimization of class-selective histone deacetylase inhibitors and identification of associated candidate predictive biomarkers of hepatocellular carcinoma tumor response” (J Med Chem, 2012)
# Legend:
# [1] = Tmax in BALB/C mouse at 5 mg/kg, po or 1 mg/kg, iv by LC-MS/MS method; assay type: ADME, organism-based; conditions: in vivo
# Method in brief: (§1)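 Nude-mouse PK at reduced doses, 1 mg/kg iv bolus (5% DMSO, 40% PEG400, 55% saline) and 5 mg/kg oral gavage (microcrystalline cellulose microsuspension); plasma from serial heparinized blood samples (eight po, nine iv time points) quantified by LC-MS/MS, parameters by noncompartmental methods.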
# [2] = Half life in BALB/C mouse at 5 mg/kg, po or 1 mg/kg, iv by LC-MS/MS method; assay type: ADME, organism-based; conditions: in vivo
# Method in brief: (§2)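 BALB/C nude mice (15−20 g) given 5 mg/kg po and 1 mg/kg iv; blood collected at eight (po) or nine (iv) time points into sodium heparin tubes, plasma stored at −20 °C, measured by LC-MS/MS and analysed noncompartmentally.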
# [3] = Clearance in human liver microsomes at 1 uM incubated for 10 mins by LC-MS/MS method; assay type: ADME, Microsome
# Method in brief: (§3)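 Liver microsomes (human or mouse, 0.5 mg/mL) in 100 mM potassium phosphate pH 7.4 with 1 μM compound, prewarmed 10 min at 37 °C, started with NADPH (10 mM); stopped at 0, 3, 6, 9, 15, 30 min with ice-cold methanol containing tolbutamide internal standard; LC-MS/MS. Hepatic clearance (mL/min/kg) calculated from intrinsic clearance.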
# [4] = Clearance in mouse liver microsomes at 1 uM incubated for 10 mins by LC-MS/MS method; assay type: ADME, Microsome; method in brief: as §3
# [5] = AUC in BALB/C mouse at 5 mg/kg, po or 1 mg/kg, iv by LC-MS/MS method; assay type: ADME, organism-based; conditions: plasma; method in brief: as §2
# [6] = Cmax in BALB/C mouse at 5 mg/kg, po or 1 mg/kg, iv by LC-MS/MS method; assay type: ADME, organism-based; conditions: in vivo; method in brief: as §2
# [7] = Volume of distribution at steady state in BALB/C mouse at 5 mg/kg, po or 1 mg/kg, iv by LC-MS/MS method; assay type: ADME, organism-based; conditions: in vivo, read-out: Vdss; method in brief: as §1
# [8] = Clearance in BALB/C mouse at 5 mg/kg, po or 1 mg/kg, iv by LC-MS/MS method; assay type: ADME, organism-based; conditions: in vivo; method in brief: as §2
# [9] = molecular target: Histone deacetylase (Homo sapiens) (UniProt Q13547+O15379+Q9UBN7+Q92769+Q9UQL6+Q8WUI4+Q9BY41+Q96DB2+P56524+Q9UKV0+Q969S8); assay: Inhibition of Class 1 histone deacetylase in human HeLa cells assessed as induction in p21 protein expression at 3 uM incubated for 16 hrs by luciferase reporter gene assay relative to HDAC inhibitor entinostat; assay type: cell-based; design: scale not given: the % may be the effect or the level left
# [10] = Oral bioavailability in BALB/C mouse at 5 mg/kg by LC-MS/MS method; assay type: ADME, organism-based; conditions: in vivo; method in brief: as §2
# [11] = test system: Mus musculus; assay: (§4) Oral bioavailability in BALB/C mouse at 10 mg/kg by LC-MS/MS method; assay type: ADME, organism-based; conditions: in vivo
# Method in brief: (§5)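 Bioavailability from single-dose iv (2 mg/kg, 5% DMSO/40% PEG400/55% saline) and oral gavage (10 mg/kg, 0.445% microcrystalline cellulose microsuspension) studies in BALB/C nude mice (N = 16 per arm); plasma at eight (po) or nine (iv) time points, LC-MS/MS, noncompartmental analysis.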
# [12] = test system: Mus musculus; assay: (§6) Cmax in BALB/C mouse at 10 mg/kg, po or 2 mg/kg, iv by LC-MS/MS method; assay type: ADME, organism-based; conditions: in vivo
# Method in brief: (§7)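 Female-unspecified BALB/C nude mice (15−20 g, N = 16 per arm); iv bolus 2 mg/kg in 5% DMSO/40% PEG400/55% saline and/or oral gavage 10 mg/kg as 0.445% microcrystalline cellulose microsuspension. Blood sampled at nine (iv) or eight (po) time points into sodium heparin tubes; plasma by LC-MS/MS; noncompartmental analysis.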
# [13] = test system: Mus musculus; assay: (§8) AUC in BALB/C mouse at 10 mg/kg, po or 2 mg/kg, iv by LC-MS/MS method; assay type: ADME, organism-based, Plasma; conditions: in vivo; method in brief: as §7
# [14] = test system: Mus musculus; assay: (§9) Tmax in BALB/C mouse at 10 mg/kg, po or 2 mg/kg, iv by LC-MS/MS method; assay type: ADME, organism-based; conditions: in vivo
# Method in brief: (§10)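 Single-dose PK: iv bolus 2 mg/kg in 5% DMSO/40% PEG400/55% saline and/or oral gavage 10 mg/kg as 0.445% microcrystalline cellulose microsuspension; BALB/C nude mice (15−20 g, N = 16 per arm) or male Sprague−Dawley rats (250 ± 20 g, N = 3). Blood at eight (po) or nine (iv) time points into sodium heparin, plasma by LC-MS/MS, noncompartmental analysis.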
# [15] = Clearance in BALB/C mouse at 10 mg/kg, po or 2 mg/kg, iv by LC-MS/MS method; assay type: ADME, organism-based; conditions: in vivo; method in brief: as §7
# [16] = test system: Mus musculus; assay: (§11) Half life in BALB/C mouse at 10 mg/kg, po or 2 mg/kg, iv by LC-MS/MS method; assay type: ADME, organism-based; conditions: in vivo; method in brief: as §7
# [17] = as §4; assay type: ADME, organism-based; conditions: BALB/C, in vivo; method in brief: as §5
# [18] = as §6; assay type: ADME, organism-based; conditions: BALB/C, in vivo; method in brief: as §7
# [19] = molecular target: Cytochrome P450 2C19 (Homo sapiens, UniProt P33261); assay: Inhibition of CYP2C19 in human liver microsomes in presence of NADPH by LC-MS/MS method; assay type: ADME, Microsome
# [20] = molecular target: Cytochrome P450 3A4 (Homo sapiens, UniProt P08684); assay: Inhibition of CYP3A4 in human liver microsomes in presence of NADPH by LC-MS/MS method; assay type: ADME, Microsome
# [21] = molecular target: Cytochrome P450 2D6 (Homo sapiens, UniProt P10635); assay: Inhibition of CYP2D6 in human liver microsomes in presence of NADPH by LC-MS/MS method; assay type: ADME, Microsome
# [22] = molecular target: Voltage-gated inwardly rectifying potassium channel KCNH2 (Homo sapiens, UniProt Q12809); assay: Inhibition of human ERG expressed in CHO cells by patch clamp method; assay type: cell-based
# [23] = molecular target: Cytochrome P450 2C9 (Homo sapiens, UniProt P11712); assay: Inhibition of CYP2C9 in human liver microsomes in presence of NADPH by LC-MS/MS method; assay type: ADME, Microsome
# [24] = as §8; assay type: ADME, organism-based, Plasma; conditions: BALB/C, plasma; method in brief: as §7
# [25] = as §9; assay type: ADME, organism-based; conditions: BALB/C, in vivo; method in brief: as §10
# [26] = Volume of distribution at steady state in BALB/C mouse at 10 mg/kg, po or 2 mg/kg, iv by LC-MS/MS method; assay type: ADME, organism-based; design: unit not given here; conditions: in vivo, read-out: Vdss; method in brief: as §10
# [27] = as §11; assay type: ADME, organism-based; conditions: BALB/C, in vivo; method in brief: as §7
# [28] = molecular target: T1, Cytochrome P450 1A2 (Homo sapiens, UniProt P05177); assay: Inhibition of CYP1A2 in human liver microsomes in presence of NADPH by LC-MS/MS method; assay type: ADME, Microsome
# T1 sequence (P05177 whole entry): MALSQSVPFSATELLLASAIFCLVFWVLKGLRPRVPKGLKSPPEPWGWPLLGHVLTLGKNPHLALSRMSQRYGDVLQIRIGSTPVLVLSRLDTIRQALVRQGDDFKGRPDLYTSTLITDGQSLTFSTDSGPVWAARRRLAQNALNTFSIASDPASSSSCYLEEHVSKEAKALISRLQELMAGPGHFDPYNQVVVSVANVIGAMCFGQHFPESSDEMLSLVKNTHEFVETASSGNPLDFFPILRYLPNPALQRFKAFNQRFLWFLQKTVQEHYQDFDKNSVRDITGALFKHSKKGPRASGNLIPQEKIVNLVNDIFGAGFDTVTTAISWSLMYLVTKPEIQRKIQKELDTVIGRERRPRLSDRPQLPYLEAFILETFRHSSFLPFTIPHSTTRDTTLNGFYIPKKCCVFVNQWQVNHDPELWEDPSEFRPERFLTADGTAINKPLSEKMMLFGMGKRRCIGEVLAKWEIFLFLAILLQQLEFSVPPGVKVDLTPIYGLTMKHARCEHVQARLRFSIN
# [29] = Tmax in Sprague-Dawley rat at 10 mg/kg, po or 2 mg/kg, iv by LC-MS/MS method; assay type: ADME, organism-based; conditions: in vivo; method in brief: as §10
# [30] = AUC in Sprague-Dawley rat at 10 mg/kg, po or 2 mg/kg, iv by LC-MS/MS method; assay type: ADME, organism-based; conditions: plasma
# Method in brief: (§12)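 Male Sprague−Dawley rats (250 ± 20 g; N = 3); iv bolus 2 mg/kg in 5% DMSO/40% PEG400/55% saline and/or gavage 10 mg/kg in 0.445% microcrystalline cellulose microsuspension; plasma from heparinized blood at eight (po) or nine (iv) time points, LC-MS/MS, noncompartmental analysis.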
# [31] = Cmax in Sprague-Dawley rat at 10 mg/kg, po or 2 mg/kg, iv by LC-MS/MS method; assay type: ADME, organism-based; conditions: in vivo; method in brief: as §12
# [32] = Volume of distribution at steady state in Sprague-Dawley rat at 10 mg/kg, po or 2 mg/kg, iv by LC-MS/MS method; assay type: ADME, organism-based; conditions: in vivo, read-out: Vdss; method in brief: as §10
# [33] = Clearance in Sprague-Dawley rat at 10 mg/kg, po or 2 mg/kg, iv by LC-MS/MS method; assay type: ADME, organism-based; conditions: in vivo; method in brief: as §12
# [34] = Oral bioavailability in Sprague-Dawley rat at 10 mg/kg by LC-MS/MS method; assay type: ADME, organism-based; conditions: in vivo; method in brief: as §10
# Sequence of Cytochrome P450 2C9 (P11712 whole entry): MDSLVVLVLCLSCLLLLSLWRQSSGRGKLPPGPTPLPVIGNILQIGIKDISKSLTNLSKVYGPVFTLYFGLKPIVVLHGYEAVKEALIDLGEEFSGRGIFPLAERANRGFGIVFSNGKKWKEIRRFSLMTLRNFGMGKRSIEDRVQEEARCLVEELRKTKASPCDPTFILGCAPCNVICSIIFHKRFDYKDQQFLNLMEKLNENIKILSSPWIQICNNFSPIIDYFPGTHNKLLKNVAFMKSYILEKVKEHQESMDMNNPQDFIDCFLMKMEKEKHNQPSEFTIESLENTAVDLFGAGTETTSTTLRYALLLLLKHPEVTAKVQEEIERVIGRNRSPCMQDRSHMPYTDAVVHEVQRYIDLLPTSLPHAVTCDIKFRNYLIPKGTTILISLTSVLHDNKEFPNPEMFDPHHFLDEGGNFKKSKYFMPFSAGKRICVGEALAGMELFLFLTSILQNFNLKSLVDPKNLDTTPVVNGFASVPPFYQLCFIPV
# Sequence of Voltage-gated inwardly rectifying potassium channel KCNH2 (Q12809 whole entry): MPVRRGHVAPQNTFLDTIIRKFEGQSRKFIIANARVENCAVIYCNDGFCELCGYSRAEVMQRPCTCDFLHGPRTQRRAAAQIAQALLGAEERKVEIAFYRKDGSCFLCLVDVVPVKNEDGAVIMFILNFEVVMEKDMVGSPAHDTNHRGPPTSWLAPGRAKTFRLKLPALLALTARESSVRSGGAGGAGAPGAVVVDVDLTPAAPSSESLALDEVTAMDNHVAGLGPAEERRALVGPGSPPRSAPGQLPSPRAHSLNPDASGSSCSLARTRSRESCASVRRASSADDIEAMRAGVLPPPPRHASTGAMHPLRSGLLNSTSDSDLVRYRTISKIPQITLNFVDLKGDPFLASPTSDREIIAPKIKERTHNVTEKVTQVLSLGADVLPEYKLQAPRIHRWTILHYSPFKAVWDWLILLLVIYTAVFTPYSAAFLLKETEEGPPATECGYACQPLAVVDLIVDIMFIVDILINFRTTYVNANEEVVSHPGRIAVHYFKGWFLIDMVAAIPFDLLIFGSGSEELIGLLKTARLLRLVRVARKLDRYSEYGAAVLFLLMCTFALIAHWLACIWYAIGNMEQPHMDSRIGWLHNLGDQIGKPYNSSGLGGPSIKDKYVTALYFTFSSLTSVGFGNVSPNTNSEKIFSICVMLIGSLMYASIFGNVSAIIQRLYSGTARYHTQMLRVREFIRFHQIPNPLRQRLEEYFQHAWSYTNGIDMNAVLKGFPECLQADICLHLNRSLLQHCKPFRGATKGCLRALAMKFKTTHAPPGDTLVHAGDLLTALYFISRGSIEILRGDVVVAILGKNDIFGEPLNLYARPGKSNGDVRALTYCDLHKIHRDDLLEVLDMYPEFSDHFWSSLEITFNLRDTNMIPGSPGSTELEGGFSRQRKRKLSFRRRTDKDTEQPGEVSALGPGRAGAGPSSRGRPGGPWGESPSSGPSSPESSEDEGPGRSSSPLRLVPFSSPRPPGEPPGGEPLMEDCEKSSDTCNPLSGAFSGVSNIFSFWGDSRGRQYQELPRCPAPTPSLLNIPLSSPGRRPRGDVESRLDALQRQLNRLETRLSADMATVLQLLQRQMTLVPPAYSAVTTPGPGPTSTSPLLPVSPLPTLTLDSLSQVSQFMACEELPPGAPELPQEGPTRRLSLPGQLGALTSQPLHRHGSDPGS
# Sequence of Cytochrome P450 2C19 (P33261 whole entry): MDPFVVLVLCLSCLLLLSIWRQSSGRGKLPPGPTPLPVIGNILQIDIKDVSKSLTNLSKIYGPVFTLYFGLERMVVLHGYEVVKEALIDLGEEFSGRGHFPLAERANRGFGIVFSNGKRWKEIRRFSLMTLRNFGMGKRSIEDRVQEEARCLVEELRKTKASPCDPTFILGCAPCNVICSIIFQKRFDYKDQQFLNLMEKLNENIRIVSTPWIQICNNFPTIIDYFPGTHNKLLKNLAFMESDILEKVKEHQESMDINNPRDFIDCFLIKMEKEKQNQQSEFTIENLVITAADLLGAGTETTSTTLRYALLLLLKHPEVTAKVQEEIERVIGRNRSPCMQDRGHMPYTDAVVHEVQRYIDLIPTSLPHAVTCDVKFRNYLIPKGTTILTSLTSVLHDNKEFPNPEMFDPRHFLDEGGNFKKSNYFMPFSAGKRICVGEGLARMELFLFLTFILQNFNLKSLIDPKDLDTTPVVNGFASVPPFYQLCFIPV
# Sequence of Cytochrome P450 3A4 (P08684 whole entry): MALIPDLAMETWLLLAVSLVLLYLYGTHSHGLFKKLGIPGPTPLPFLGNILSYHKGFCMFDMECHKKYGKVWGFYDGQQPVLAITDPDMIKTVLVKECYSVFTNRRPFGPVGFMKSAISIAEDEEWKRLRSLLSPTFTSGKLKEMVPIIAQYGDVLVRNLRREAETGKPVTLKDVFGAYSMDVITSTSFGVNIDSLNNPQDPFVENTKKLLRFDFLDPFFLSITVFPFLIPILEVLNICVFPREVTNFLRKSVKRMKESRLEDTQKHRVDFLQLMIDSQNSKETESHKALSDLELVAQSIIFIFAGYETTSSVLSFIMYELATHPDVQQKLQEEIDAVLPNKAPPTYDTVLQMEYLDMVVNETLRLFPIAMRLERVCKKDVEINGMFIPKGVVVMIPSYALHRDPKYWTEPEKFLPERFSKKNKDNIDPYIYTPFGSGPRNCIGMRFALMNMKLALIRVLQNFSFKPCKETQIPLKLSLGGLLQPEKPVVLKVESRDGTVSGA
# Sequence of Cytochrome P450 2D6 (P10635 whole entry): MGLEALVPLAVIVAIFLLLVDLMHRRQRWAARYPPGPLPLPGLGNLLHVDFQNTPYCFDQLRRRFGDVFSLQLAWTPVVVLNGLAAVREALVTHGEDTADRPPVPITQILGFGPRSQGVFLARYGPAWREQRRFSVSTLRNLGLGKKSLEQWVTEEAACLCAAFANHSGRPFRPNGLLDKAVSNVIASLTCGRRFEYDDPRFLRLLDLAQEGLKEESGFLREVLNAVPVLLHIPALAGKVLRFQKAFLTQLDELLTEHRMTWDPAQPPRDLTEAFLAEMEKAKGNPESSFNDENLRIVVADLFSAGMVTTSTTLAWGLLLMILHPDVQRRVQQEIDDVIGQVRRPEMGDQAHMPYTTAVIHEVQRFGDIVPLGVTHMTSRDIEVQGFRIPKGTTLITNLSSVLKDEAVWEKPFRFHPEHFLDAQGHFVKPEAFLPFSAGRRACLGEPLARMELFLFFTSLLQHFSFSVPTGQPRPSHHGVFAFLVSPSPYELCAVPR
Tmax [1],half-life [2],CLhep predicted at 1 µM [3],CLhep predicted at 1 µM [4],AUC [5],Cmax [6],Vd [7],clearance [8],Activity [9],bioavailability [10],clearance [15],SMILES,other results
0.17 h,276 min,6 mL/min/kg,36 mL/min/kg,204 ng·h/mL,60 ng/mL,4 L,79 mL/min/kg,100%,19%,–,CN1C[C@H](C(=O)Nc2ccc(Cl)cc2)[C@@H](c2ccc(/C=C/C(=O)Nc3ccccc3N)cn2)C1 (racemic),–
–,–,12 mL/min/kg,41 mL/min/kg,–,–,–,–,> 300%,–,–,CN1C[C@H](C(=O)Nc2ccc(Cl)cc2)[C@@H](c2ccc(/C=C/C(=O)Nc3ccccc3N)nn2)C1 (racemic),Tmax [29]: 4 h; AUC [30]: 116 ng·h/mL; Cmax [31]: 33 ng/mL; Vd [32]: 19 L; clearance [33]: 120 mL/min/kg; bioavailability [34]: 9%

# The remaining lines, values behind:
SMILES,Tmax [1],half-life [2],CLhep predicted at 1 µM [3],CLhep predicted at 1 µM [4],AUC [5],Cmax [6],Vd [7],clearance [8],Activity [9],bioavailability [10],clearance [15],other results
CN1C[C@H](C(=O)Nc2ccc(Cl)cc2)[C@@H](c2ccc(/C=C/C(=O)Nc3ccccc3N)cc2)C1 (racemic),–,–,5 mL/min/kg,35 mL/min/kg,–,–,–,–,–,–,39 mL/min/kg,F [11]: 75%; Cmax [12]: 324 ng/mL; AUC [13]: 2946 ng·h/mL; Tmax [14]: 1 h; t1/2 [16]: 14 h
Nc1ccccc1NC(=O)/C=C/c1ccc([C@H]2CN(CCO)C[C@@H]2C(=O)Nc2ccc(Cl)cc2)cc1 (racemic),–,–,11 mL/min/kg,24 mL/min/kg,–,–,–,–,100%,–,20 mL/min/kg,bioavailability [17]: 58%; Cmax [18]: 957 ng/mL; IC50 [19]: 10 µM; IC50 [20]: 2000 nM; IC50 [21]: 2000 nM; IC50 [22]: 15 µM; IC50 [23]: 3 µM; AUC [24]: 7100 ng·h/mL; Tmax [25]: 15 min; Vd [26]: 4.1; half-life [27]: 900 min; IC50 [28]: 26 µM
CN1C[C@H](C(=O)Nc2ccc(F)cc2)[C@@H](c2ccc(/C=C/C(=O)Nc3ccccc3N)cc2)C1 (racemic),2 h,300 min,5 mL/min/kg,34 mL/min/kg,624 ng·h/mL,170 ng/mL,16 L,127 mL/min/kg,250%,95%,–,–
